Test results as given in ChEMBL document CHEMBL4411297, “Discovery, synthesis and anti-atherosclerotic activities of a novel selective sphingomyelin synthase 2 inhibitor” (Eur J Med Chem, 2019).

Columns and labels:
[1] = tested on: Mus musculus; experiment: Anti-atherosclerotic activity in apoE knockout mouse fed with western-type diet assessed as reduction in CD11b+/CD11c+ dendritic cells at 40 mg/kg/day, ig for 7 weeks by flow cytometric analysis relative to control; type: functional; design: scale not given: the % may be the effect or the level left
In short: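 ApoE KO mice started at 8 weeks old on Western-type diet for 6 weeks. Then dosed by gavage daily with vehicle, 12.5 or 40 mg/kg for 7 weeks with the diet continued, 10 mice per group. Blood single-cell suspensions stained with antibodies in PBS and analysed by flow cytometry. Mean ± SD, n = 5.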

[2] = Half life in C57BL/6J mouse at 50 mg/kg/day, ig by HPLC-MS/MS analysis; type: ADME, organism-based; settings: in vivo, po
In short: (§1)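 Male C57BL/6J mice, six to eight weeks old, about 20 g, fasted 12 h with free water. Given a single intragastric dose of 25, 50 or 100 mg/kg in 10% DMSO/30% PEG-100/0.9% NaCl. Blood taken retro-orbitally at 5 min to 8 h. Plasma protein-precipitated with methanol plus internal standard, then HPLC-MS/MS on a C18 column. Noncompartmental analysis, n = 6.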

[3] = MRT (0 to infinity) in C57BL/6J mouse at 100 mg/kg/day, ig by HPLC-MS/MS analysis; type: ADME, organism-based; settings: in vivo, po
In short: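 Male C57BL/6J mice (6–8 weeks, ~20 g), fasted 12 h, given a single intragastric dose of 25, 50 or 100 mg/kg in 10% DMSO/30% PEG/0.9% NaCl. Retro-orbital blood at 5 min to 8 h; plasma protein-precipitated with methanol plus internal standard, assayed by LC-MS/MS; noncompartmental analysis. Mean ± SD, n = 6.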

[4] = tested on: Mus musculus; experiment: Anti-atherosclerotic activity in apoE knockout mouse fed with western-type diet assessed as reduction in lesions in whole aorta at 12.5 mg/kg/day, ig for 7 weeks by oil-red O staining-based assay relative to control; type: functional; design: scale not given: the % may be the effect or the level left
In short: (§2)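 ApoE KO mice fed Western-type diet, then given 12.5 or 40 mg/kg/day by gavage in 30% PEG-400/10% DMSO/0.9% NaCl for 7 weeks. Aortic root: H&E-stained 4 µm sections, mean lesion area from 6 sections per animal. Whole aorta: en face Oil Red O staining, percentage of area stained. Compared with vehicle, n = 10.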

[5] = tested on: Mus musculus; experiment: Anti-atherosclerotic activity in ig dosed apoE knockout mouse fed with western-type diet assessed as reduction in plasma sphingomyelin level; type: functional, organism-based
In short: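 ApoE KO mice on Western-type diet, dosed by gavage at 12.5 or 40 mg/kg/day for 7 weeks, n = 10. Blood collected at 20 weeks of age. Plasma SM measured by a previously reported method. ALT and AST read on an automated biochemical analyzer.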

[6] = tested on: BMDM; experiment: Induction of cytosolic IkappaBalpha […] in LPS-stimulated C57BL/6J mouse bone marrow derived macrophages preincubated for 17 hrs followed by LPS-stimulation and measured after 6 hrs by Western blot analysis; type: functional, cell-based
In short: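 Bone marrow-derived macrophages from femurs of 8-week-old male C57BL/6J mice, preincubated with a range of concentrations for 17 h, then stimulated with 1 µg/ml LPS. Cells lysed in RIPA buffer with protease inhibitors. Western blot probed for IκBα with β-actin as loading control, ECL detection. Mean ± SD, n = 7.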

[7] = tested on: Mus musculus; experiment: Anti-atherosclerotic activity in apoE knockout mouse fed with western-type diet assessed as reduction in liver SMS activity at 12.5 mg/kg/day, ig for 7 weeks relative to control; type: functional; design: scale not given: the % may be the effect or the level left
In short: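 ApoE KO mice on Western-type diet, dosed by gavage at 12.5 or 40 mg/kg/day for 7 weeks, n = 10. Liver homogenized at 200 mg/ml in 50 mM Tris-HCl pH 7.4, 1 mM EDTA, 250 mM sucrose. C6-NBD-ceramide and DMPC added, incubated at 37 °C, quenched with ethanol. Product read by TLC or HPLC, relative to vehicle.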

[8] = biological target: T1, Phosphatidylcholine:ceramide cholinephosphotransferase 1 (Homo sapiens, UniProt Q86VZ5); experiment: (§3) Inhibition of purified SMS1 (unknown origin) using C6-NBD-Ceramide and DMPC as substrates preincubated for 5 mins followed by substrate addition and measured after 30 mins by TLC or HPLC method
T1 sequence (Q86VZ5 whole entry): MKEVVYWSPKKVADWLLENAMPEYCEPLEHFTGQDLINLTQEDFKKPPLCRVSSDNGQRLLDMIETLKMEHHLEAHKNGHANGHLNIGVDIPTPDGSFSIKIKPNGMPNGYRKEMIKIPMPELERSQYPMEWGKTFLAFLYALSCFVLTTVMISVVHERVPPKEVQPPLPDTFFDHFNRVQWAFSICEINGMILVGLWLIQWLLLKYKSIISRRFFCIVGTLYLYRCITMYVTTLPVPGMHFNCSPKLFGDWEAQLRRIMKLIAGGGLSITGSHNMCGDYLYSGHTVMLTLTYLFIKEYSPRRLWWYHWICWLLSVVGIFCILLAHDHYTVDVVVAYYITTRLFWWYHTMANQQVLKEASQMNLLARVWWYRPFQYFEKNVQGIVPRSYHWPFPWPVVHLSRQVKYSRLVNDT
In short: (§4)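 Purified SMS1 or SMS2 in DDM detergent buffer; inhibitor in DMSO pre-incubated 5 min at room temperature, then C6-NBD-ceramide and DMPC added, 30 min at 37 °C; ethanol quench, TLC or HPLC read-out. Activity expressed as percent of no-inhibitor vehicle; IC50 from ten (SMS1) or eight (SMS2) concentrations, mean ± SD, n = 3.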

[9] = biological target: T2, Phosphatidylcholine:ceramide cholinephosphotransferase 1 (Homo sapiens) (UniProt Q86VZ5); experiment: as §3; in short: as §4
T2 sequence (whole entry): T1 sequence (Q86VZ5 whole entry)

[10] = AUC (0 to infinity) in C57BL/6J mouse at 25 mg/kg/day, ig by HPLC-MS/MS analysis; type: ADME, organism-based; design: dose 25 mg/kg/day, time infinity, route intragastric; settings: in vivo, po; in short: as §1
[11] = Apparent volume of distribution during terminal phase in C57BL/6J mouse at 50 mg/kg/day, ig by HPLC-MS/MS analysis; type: ADME, organism-based; settings: in vivo, po, read-out: Vz/F; in short: as §1
[12] = tested on: Mus musculus; experiment: Anti-atherosclerotic activity in apoE knockout mouse fed with western-type diet assessed as reduction in lesions in proximal aorta at 12.5 mg/kg/day, ig for 7 weeks by hematoxylin and eosin staining-based assay relative to control; type: functional; design: scale not given: the % may be the effect or the level left; in short: as §2
[13] = AUC (0 to infinity) in C57BL/6J mouse at 50 mg/kg/day, ig by HPLC-MS/MS analysis; type: ADME, organism-based; design: dose 50 mg/kg/day, time infinity, route intragastric; settings: in vivo, po; in short: as §1
[14] = Apparent oral clearance in C57BL/6J mouse at 25 mg/kg/day, ig by HPLC-MS/MS analysis; type: ADME, organism-based; settings: in vivo; in short: as §1
[15] = Cmax in C57BL/6J mouse at 25 mg/kg/day, ig by HPLC-MS/MS analysis; type: ADME, organism-based; design: dose 25 mg/kg/day, route intragastric; settings: in vivo, po; in short: as §1

half-life [2]: 1.83 h
MRT inf [3]: 2.57 h
IC50 [8]: 134 µM
inhibition [9]: Dose-dependent effect
AUC(0-inf) [10]: 2360 ng·h/mL
Vd/F [11]: 26.5 L
AUC(0-inf) [13]: 6790 ng·h/mL
CL/F [14]: 188 mL/min
Cmax [15]: 2530 ng/mL
SMILES: CCc1ccccc1COc1ccccc1C(=O)Nc1cccnc1
Activity [1]: 57%
Activity [4]: 32%
Activity [5]: Dose-dependent effect
Activity [6]: Dose-dependent effect
Activity [7]: 35%
Activity [12]: 38%
